In ChEMBL document CHEMBL4619773, “Chemoreactive-Inspired Discovery of Influenza A Virus Dual Inhibitor to Block Hemagglutinin-Mediated Adsorption and Membrane Fusion” (J Med Chem, 2020):
≈ marks a conversion by molar mass, not a printed value. Calls of active or inactive are those of the source. No cut-off for these calls is given here.

How the values were obtained:
Influenza A virus [1] = assay: Antiviral activity against luciferase tagged Influenza A virus H5N1 pseudovirus infected in MDCK cells assessed as reduction in virus infection incubated for 48 hrs by luciferase reporter gene assay; type: functional, organism-based
Method in brief: (§1)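 MDCK cells infected with luciferase-expressing H5N1 HA/NA pseudotyped HIV-based virus were treated with compound under four different treatment regimens. Infection was quantified by firefly luciferase glow assay.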

[2] = Cumulative drug excretion in rat urine at 0.35mg/kg, iv administered as single dose measured after 72 hrs; type: ADME, organism-based; details: read-out: Drug excretion
Method in brief: (§2)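 Single oral (gavage, 0.5% CMC-Na) or iv (tail vein, PEG400) dosing was given to male Kunming mice or Sprague Dawley rats held in metabolic cages. Urine and feces were collected at intervals to 72 h. Feces were dried, ground and homogenized in water (1:9 w/v). Samples were precipitated with acetonitrile containing internal standard and analysed by LC-MS/MS.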

[3] = Cumulative drug excretion in rat feces at 0.35mg/kg, iv administered as single dose measured after 72 hrs; type: ADME, organism-based; details: faeces, read-out: Drug excretion; method in brief: as §2
[4] = Toxicity in Kunming mouse assessed as effect on creatinine level at 5 to 10 mg/kg/day, po for 7 days; type: organism-based; details: in vivo, 168 h
Method in brief: (§3)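 Male Kunming mice (20–25 g) received compound orally at 5 or 10 mg/kg/day, suspended in 0.5% sodium carboxymethyl cellulose, once daily for 7 days; controls received vehicle. Serum was collected under isoflurane 24 h after the last dose. AST, ALT, CR, BUN, LDH, CK and CK-MB were measured with commercial kits.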

[5] = Tmax in mouse at 5 mg/kg, po administered as single dose; type: ADME, organism-based; details: in vivo
Method in brief: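 Male Kunming mice (20–25 g) and male SD rats (180–220 g) were fasted 12 h before dosing. Compound was suspended in 0.5% CMC-Na and given by gavage (5 mg/kg mice, 3.5 mg/kg rats), or dissolved in PEG400 and given iv via tail vein (0.5 mg/kg mice, 0.35 mg/kg rats). Plasma was sampled from 5 min to 24 h and analysed by LC-MS/MS (n=3). F = AUCoral/AUCiv.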

Influenza A virus [6] = assay: Antiviral activity against Influenza A virus (A/Puerto Rico/8/1934(H1N1)) infected in Kunming mouse assessed as decrease in lung IL6 level at 20 to 40 ug/day dosed intranasally starting 4 hrs after viral challenge and continued for 4 days by ELISA; type: functional, organism-based
Method in brief: (§4)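 Four-week-old female Kunming mice received PR8 intranasally (500 PFU/mouse in 40 µL PBS) and were then dosed once daily orally or intranasally. Lungs were collected on day 4, and TNF-α and IL-6 in lung tissue were measured by ELISA.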

Influenza A virus [7] = assay: Antiviral activity against luciferase tagged Influenza A virus H5N1 pseudovirus infected in MDCK cells assessed as reduction in virus infection at 50 ug/ml using compound pre-treated virus for infection and measured after 48 hrs by luciferase reporter gene assay; type: functional, organism-based; method in brief: as §1
[8] = Toxicity in Influenza A virus (A/Puerto Rico/8/1934(H1N1)) infected Kunming mouse assessed as induction of body weight loss at 20 to 40 ug/day dosed intranasally starting 4 hrs after viral challenge and continued for 7 days by plaque assay; type: organism-based; details: in vivo, inhaled_or_intranasal
[9] = AUC (0 to t) in rat at 3.5 mg/kg , po administered as single dose; type: ADME, organism-based; details: in vivo
Method in brief: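 Male Kunming mice (20-25 g) and male Sprague Dawley rats (180-220 g) were fasted 12 h before dosing. Oral dosing was by gavage as a suspension in 0.5% sodium carboxymethyl cellulose; iv dosing was via tail vein in PEG400. Serial plasma samples were taken to 24 h, protein-precipitated with acetonitrile plus N-CH3 internal standard, and quantified by LC-MS/MS (n=3). Bioavailability = AUCoral/AUCiv.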

Influenza A virus [10] = assay: Antiviral activity against Influenza A virus (A/Puerto Rico/8/1934(H1N1)) infected in Kunming mouse assessed as decrease in pulmonary viral titers at 5 to 10 mg/kg/day, po starting 4 hrs after viral challenge and continued for 4 days by plaque assay; type: functional, organism-based
Method in brief: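 Four-week-old female Kunming mice were infected intranasally with PR8 (500 PFU/mouse in 40 µL PBS), randomized, and dosed once daily orally or intranasally. On day 4 the mice were euthanized; lungs were removed, weighed, homogenized in PBS, and titrated by plaque assay.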

Influenza A virus [11] = assay: Antiviral activity against Influenza A virus (A/Puerto Rico/8/1934(H1N1)) infected in Kunming mouse assessed as decrease in lung TNFalpha level at 5 to 10 mg/kg/day, po starting 4 hrs after viral challenge and continued for 4 days by ELISA; type: functional, organism-based; method in brief: as §4
Influenza A virus [12] = assay: Antiviral activity against Influenza A virus (A/Puerto Rico/8/1934(H1N1)) infected in Kunming mouse assessed as mouse survival at 40 ug/day dosed intranasally starting 4 hrs after viral challenge and continued for 7 days and measured on day 14 by plaque assay; type: functional
Method in brief: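 Groups of 10 female Kunming mice were infected intranasally with PR8 (1000 PFU/mouse) on day 0 and dosed once daily for seven days. Weight and clinical signs were recorded daily. Mice losing more than 25% of pre-infection weight were scored dead and euthanized; survivors were killed on day 14.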

[13] = target: Hemagglutinin (Influenza A virus (A/Puerto Rico/8/1934(H1N1))) (UniProt P03452); assay: Inhibition of conformational changes in Influenza A virus (A/Puerto Rico/8/1934(H1N1)) Hemagglutinin assessed as increase in retention amount of HA1 subunit on HA proteins at 25 to 50 ug/ml added before acidification incubated for 1 hr by conformational change inhibition assay
Method in brief: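 C-terminal biotinylated H1/PR8 HA (0.2 µg/ml) was captured on streptavidin plates for 1 h at RT. Compound (50, 25, 12.5 µg/ml) was added for 1 h, then 1 M acetate pH 5.25 for 20 min. 2.5 mM DTT was applied for 60 min to remove HA1 from postfusion HA. Retained HA1 was detected with anti-HA1 head antibody and HRP secondary, read as A450 with TMB.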

Influenza A virus [14] = assay: Antiviral activity against wild type Influenza A virus (A/Puerto Rico/8/1934(H1N1)) pseudovirus infected in 293FT cells incubated for 48 hrs by inverted fluorescence microscopy; type: functional, organism-based
Method in brief: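 GFP-reporter lentiviral pseudoviruses bearing PR8 wild-type or mutant (T30N/E233D/T359A or T359A) HA plus NA were produced in 293FT cells. Pseudovirus was pretreated with 50 µg/ml compound for 1 h at 37 °C before infection. GFP-positive cells were counted by fluorescence microscopy at 48 h p.i.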

[15] = Cumulative drug excretion in rat feces at 3.5 mg/kg, po administered as single dose measured after 72 hrs; type: ADME, organism-based; details: faeces, read-out: Drug excretion; method in brief: as §2
Influenza A virus [16] = assay: Antiviral activity against Influenza A virus (A/Aichi/2/1968(H3N2)) infected in MDCK cells incubated for 3 days by crystal violet staining based plaque assay; type: functional, organism-based; details: 72 h
Method in brief: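 Confluent MDCK monolayers were exposed to 10-fold serial virus dilutions for 1 h at 37 °C, then washed. The overlay was DMEM with 1.5% agarose, 0.02% DEAE-dextran and 1 µg/ml TPCK-trypsin. After 3 days at 37 °C in 5% CO2, cells were fixed with 0.05% glutaraldehyde, stained with 1% crystal violet in 20% ethanol, and plaques were counted.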

[17] = Selectivity index, ratio of CC50 for cytotoxicity in dog MDCK cells assessed as reduction in cell viability incubated for 48 hrs by crystal violet staining based assay to […] in dog MDCK cells assessed as reduction in cell viability incubated for 48 hrs by crystal violet staining based assay
[18] = Toxicity in Kunming mouse assessed as effect on creatine kinase level at 5 to 10 mg/kg/day, po for 7 days; type: organism-based; details: in vivo, 168 h; method in brief: as §3

Hemagglutinin (Influenza A virus (A/Puerto Rico/8/1934(H1N1))), sequence (P03452 whole entry, the tested form may be a part): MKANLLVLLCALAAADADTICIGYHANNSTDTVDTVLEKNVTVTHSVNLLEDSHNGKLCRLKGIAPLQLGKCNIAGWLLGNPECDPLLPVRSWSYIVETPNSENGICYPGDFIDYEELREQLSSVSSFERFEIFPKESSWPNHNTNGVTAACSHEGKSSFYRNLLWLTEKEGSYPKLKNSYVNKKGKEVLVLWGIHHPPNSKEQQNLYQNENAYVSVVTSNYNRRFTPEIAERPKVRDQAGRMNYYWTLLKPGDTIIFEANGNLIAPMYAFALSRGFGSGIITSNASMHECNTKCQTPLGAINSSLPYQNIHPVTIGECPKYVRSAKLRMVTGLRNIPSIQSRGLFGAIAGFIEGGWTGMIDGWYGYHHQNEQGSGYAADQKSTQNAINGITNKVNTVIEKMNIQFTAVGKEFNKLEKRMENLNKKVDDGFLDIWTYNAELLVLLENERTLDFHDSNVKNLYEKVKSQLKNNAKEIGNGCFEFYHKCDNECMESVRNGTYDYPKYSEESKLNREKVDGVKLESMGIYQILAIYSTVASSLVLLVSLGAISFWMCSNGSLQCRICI

In the case of `CC(=O)c1cc(C)c(O)c(Cc2[nH]c3ccccc3c2Cc2c(O)c(C)cc(C(C)=O)c2O)c1O`, the Activity (Influenza A virus [1]) is reported as “Dose-dependent effect”, the dose excreted at 72 h [2] is reported as 0.006% and the dose excreted at 72 h [3] is reported as 7.2%. The Activity [4] was “Non-Toxic”, the Tmax [5] was 4 h and the Activity (Influenza A virus [6]) was “Active”. The inhibition (Influenza A virus [7]) was “Active”, the Activity [8] was “Non-Toxic” and the AUC(0-t) [9] was 1360 ng·h/mL. The Activity (Influenza A virus [10]) was “Active”, the Activity (Influenza A virus [11]) was “Active” and the Survival (Influenza A virus [12]) was 100%. The inhibition [13] was “Active”, the IC50 (Influenza A virus [14]) was 6 µg/mL (≈ 12.7 µM) and the dose excreted at 72 h [15] was 96.4%. For the same compound, the IC50 (Influenza A virus [16]) was less than 13 µg/mL, the “Ratio CC50/IC50” value [17] was 55.8 and the Activity [18] was “Non-Toxic”.
